Measured values: ChEMBL document CHEMBL1140903, “Reactions of functionalized sulfonamides: application to lowering the lipophilicity of cytosolic phospholipase A2alpha inhibitors” (J Med Chem, 2009)
The source made the active and inactive calls. The calls are words filed in the database; no cut-off is given here.

Experiments:
Blood [1] = assay: Inhibition of A23187-induced TBX2 release in Sprague-Dawley rat whole blood; type: functional, tissue-based
In short: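 Rat whole blood is stimulated with calcium ionophore A23187, and thromboxane B2 is the read-out (cPLA2α- and COX-1-dependent). IC50 is taken from at least two runs, each run the mean of triplicate assays.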

MC9 [2] = assay: Inhibition of IgE-specific antigen-induced PGF2alpha release in mouse MC9 cells at 0.11 uM
Rattus norvegicus [3] = assay: Antiinflammatory activity against carrageenan-induced paw edema in Sprague-Dawley rat at 15 mg/kg, iv; type: functional
In short: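 Rat carrageenan paw edema after iv dosing in 50/50 PEG/DMSO, with paw swelling assessed 3 h after dosing. Groups of 10 animals; naproxen was used to define maximal % inhibition.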

MC9 [4] = assay: Inhibition of arachidonic acid-induced PGF2-alpha release in mouse MC9 cells at 1.0 uM
Rattus norvegicus [5] = assay: Plasma concentration in carrageenan-induced paw edema Sprague-Dawley rat model at 15 mg/kg, iv; type: ADME, organism-based; parameters: dose 15 mg/kg, route intravenous; conditions: in vivo
In short: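 Plasma concentration is measured in end-bleed samples taken 3 h after iv dosing in 50/50 PEG/DMSO in the carrageenan paw edema model. Values are means from five animals.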

MC9 [6] = assay: Inhibition of IgE-specific antigen-induced LBT4 release in mouse MC9 cells at 0.11 uM
[7] = target: T1, Cytosolic phospholipase A2 (Homo sapiens, UniProt P47712); assay: Inhibition of human cytosolic PLA2alpha by GLU micelle assay
T1 sequence (P47712 whole entry): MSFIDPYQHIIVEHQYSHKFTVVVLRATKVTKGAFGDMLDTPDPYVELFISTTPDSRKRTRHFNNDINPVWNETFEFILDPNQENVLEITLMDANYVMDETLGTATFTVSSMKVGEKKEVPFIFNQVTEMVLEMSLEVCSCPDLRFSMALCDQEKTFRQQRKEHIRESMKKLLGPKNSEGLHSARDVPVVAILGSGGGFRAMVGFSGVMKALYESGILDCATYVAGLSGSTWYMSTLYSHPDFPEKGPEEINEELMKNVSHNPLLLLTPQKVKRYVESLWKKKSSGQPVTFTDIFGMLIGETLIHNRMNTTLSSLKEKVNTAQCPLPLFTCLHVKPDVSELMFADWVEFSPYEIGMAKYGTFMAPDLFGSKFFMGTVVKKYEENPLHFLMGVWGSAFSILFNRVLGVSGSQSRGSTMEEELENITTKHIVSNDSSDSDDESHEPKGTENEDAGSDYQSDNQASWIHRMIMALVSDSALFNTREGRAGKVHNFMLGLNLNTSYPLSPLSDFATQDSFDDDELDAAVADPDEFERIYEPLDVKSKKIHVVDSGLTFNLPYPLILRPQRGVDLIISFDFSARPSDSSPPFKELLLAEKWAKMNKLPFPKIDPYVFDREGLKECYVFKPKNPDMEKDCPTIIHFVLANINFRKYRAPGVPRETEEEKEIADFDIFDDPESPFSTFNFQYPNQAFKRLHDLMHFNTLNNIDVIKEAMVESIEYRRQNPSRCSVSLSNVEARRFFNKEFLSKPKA
In short: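 Purified human cPLA2α with the substrate 7-hydroxycoumarinyl-γ-linolenate (GLU), presented in micelles containing a high concentration of detergent and lipid. IC50 is taken from at least two runs, each run the mean of duplicate assays.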

MC9 [8] = assay: Inhibition of IgE-specific antigen-induced PGF2alpha release in mouse MC9 cells at […]
MC9 [9] = assay: Inhibition of IgE-specific antigen-induced LBT4 release in mouse MC9 cells at […]
MC9 [10] = assay: Inhibition of arachidonic acid-induced PGF2-alpha release in mouse MC9 cells at 0.5 uM
MC9 [11] = assay: Inhibition of IgE-specific antigen-induced LBT4 release in mouse MC9 cells at 0.5 uM
MC9 [12] = assay: Inhibition of IgE-specific antigen-induced PGF2alpha release in mouse MC9 cells at 0.5 uM
MC9 [13] = assay: Inhibition of IgE-specific antigen-induced PGF2-alpha release in mouse MC9 cells at 1.0 uM
MC9 [14] = assay: Inhibition of IgE-specific antigen-induced LBT4 release in mouse MC9 cells at 1.0 uM
Blood [15] = assay: Inhibition of A23187-induced TBX2 release in human whole blood at 10 uM; type: functional
MC9 [16] = assay: Inhibition of IgE-specific antigen-induced PGF2-alpha release in mouse MC9 cells at 0.037 uM
MC9 [17] = assay: Inhibition of IgE-specific antigen-induced LBT4 release in mouse MC9 cells at 0.037 uM
MC9 [18] = assay: Inhibition of IgE-specific antigen-induced LBT4 release in mouse MC9 cells at 0.333 uM
Blood [19] = assay: Inhibition of A23187-induced TBX2 release in human whole blood; type: functional, tissue-based
In short: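 Human whole blood is stimulated with calcium ionophore A23187 at a higher concentration than in the rat whole blood assay. Thromboxane production is the read-out.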

Rattus norvegicus [20] = assay: Plasma concentration in carrageenan-induced paw edema Sprague-Dawley rat model at 15 mg/kg, iv; conditions: in vivo
MC9 [21] = assay: Inhibition of arachidonic acid-induced PGF2-alpha release in mouse MC9 cells
MC9 [22] = assay: Inhibition of IgE-specific antigen-induced LBT4 release in mouse MC9 cells at […]; remark: listed apart in the source
MC9 [23] = assay: Inhibition of IgE-specific antigen-induced PGF2-alpha release in mouse MC9 cells
MC9 [24] = assay: Inhibition of arachidonic acid-induced PGF2-alpha release in rat MC9 cells at 0.0005 uM; type: functional; conditions: Mus musculus
MC9 [25] = assay: Inhibition of IgE-specific antigen-induced PGF2-alpha release in rat MC9 cells at 0.0005 uM; type: functional; conditions: Mus musculus
MC9 [26] = assay: Inhibition of IgE-specific antigen-induced PGF2-alpha release in mouse MC9 cells at 0.40 uM
MC9 [27] = assay: Inhibition of arachidonic acid-induced PGF2alpha release in mouse MC9 cells at 0.30 uM
MC9 [28] = assay: cells; conditions: Mus musculus, MC9, read-out: INH
MC9 [29] = assay: Inhibition of IgE-specific antigen-induced PGF2alpha release in rat MC9 cells at 0.20 uM; conditions: Mus musculus, MC9, read-out: INH
Rattus norvegicus [30] = assay: Antiinflammatory activity against carrageenan-induced paw edema in Sprague-Dawley rat at 10 mg/kg, iv; conditions: read-out: INH

Structure (SMILES) | IC50 (Blood [1]) | inhibition at 0.11 µM (MC9 [2]) | inhibition at 1 µM (MC9 [4]) | inhibition at 0.11 µM (MC9 [6]) | IC50 [7] | other results
O=C(O)c1ccc(CCCc2c(CCNS(=O)(=O)CCN3CCOCC3)n(C(c3ccccc3)c3ccccc3)c3ccc(Cl)cc23)cc1 | 140 nM | 71% | 9% | 69% | 200 nM | inhibition in vivo at 15 mg/kg (Rattus norvegicus [3]): 23.5%; concentration (Rattus norvegicus [5]): 163 nM
NC(=O)C1CCCN1CCS(=O)(=O)NCCc1c(CCOc2ccc(C(=O)O)cc2)c2cc(Cl)ccc2n1C(c1ccccc1)c1ccccc1 (single isomer, unassigned) | 3200 nM |  | 8% |  | 350 nM | inhibition at 0.33 µM at […] (MC9 [8]): 41%; inhibition at 0.33 µM at […] (MC9 [9]): 41%
CS(=O)(=O)CS(=O)(=O)NCCc1c(CCOc2ccc(C(=O)O)cc2)c2cc(Cl)ccc2n1C(c1ccccc1)c1ccccc1 | 480 nM |  |  |  | 150 nM | inhibition at 0.5 µM (MC9 [10]): -47%; inhibition at 0.5 µM (MC9 [11]): 100%; inhibition at 0.5 µM (MC9 [12]): 100%
O=C(O)c1ccc(OCCc2c(CCNS(=O)(=O)CCn3cnnn3)n(C(c3ccccc3)c3ccccc3)c3ccc(Cl)cc23)cc1 | 5600 nM |  | -5% |  | 470 nM | inhibition at 1 µM (MC9 [13]): 19%; inhibition at 1 µM (MC9 [14]): 59%; inhibition at 10 µM (Blood [15]): < 25%
O=C(O)c1ccc(OCCc2c(CCNS(=O)(=O)C[S+]([O-])c3ccc(Cl)c(Cl)c3)n(C(c3ccccc3)c3ccccc3)c3ccc(Cl)cc23)cc1 (stereo unspecified) | 560 nM | 45% | 1.4% | 55% | 180 nM | 
CC1CCC(C)N1CCS(=O)(=O)NCCc1c(CCOc2ccc(C(=O)O)cc2)c2cc(Cl)ccc2n1C(c1ccccc1)c1ccccc1 (stereo unspecified) | 74 nM | 69% | -2% | 80% | 130 nM | inhibition in vivo at 15 mg/kg (Rattus norvegicus [3]): 37%; concentration (Rattus norvegicus [5]): 232 nM
CC1CCCCN1CCS(=O)(=O)NCCc1c(CCOc2ccc(C(=O)O)cc2)c2cc(Cl)ccc2n1C(c1ccccc1)c1ccccc1 (stereo unspecified) | 57 nM |  | 14% |  | 120 nM | inhibition at 0.037 µM (MC9 [16]): 45%; inhibition at 0.037 µM (MC9 [17]): 62%
O=C(O)c1ccc(OCCc2c(CCNS(=O)(=O)CSc3ccc(Cl)c(Cl)c3)n(C(c3ccccc3)c3ccccc3)c3ccc(Cl)cc23)cc1 | 140 nM |  | 33% |  | 240 nM | inhibition at 0.037 µM (MC9 [16]): 48%; inhibition at 0.037 µM (MC9 [17]): 64%
O=C(O)c1ccc(OCCc2c(CCNS(=O)(=O)CSc3ccc(F)cc3F)n(C(c3ccccc3)c3ccccc3)c3ccc(Cl)cc23)cc1 | 30 nM |  | 47% |  | 140 nM | inhibition at 0.037 µM (MC9 [16]): 77%; inhibition at 0.037 µM (MC9 [17]): 94%
CN(C)CC1CCCCN1CCS(=O)(=O)NCCc1c(CCOc2ccc(C(=O)O)cc2)c2cc(Cl)ccc2n1C(c1ccccc1)c1ccccc1 (stereo unspecified) | 150 nM | 56% | 13% | 62% | 270 nM | 
O=C(O)c1ccc(OCCc2c(CCNS(=O)(=O)CCN3CCSCC3)n(C(c3ccccc3)c3ccccc3)c3ccc(Cl)cc23)cc1 | 180 nM | 66% | 6% | 76% |  | inhibition in vivo at 15 mg/kg (Rattus norvegicus [3]): 27.9%; concentration (Rattus norvegicus [5]): 270 nM
Cc1cc(C)n(CCS(=O)(=O)NCCc2c(CCOc3ccc(C(=O)O)cc3)c3cc(Cl)ccc3n2C(c2ccccc2)c2ccccc2)n1 | 160 nM | 83% | 5% | 89% | 450 nM | 
O=C(O)c1ccc(OCCc2c(CCNS(=O)(=O)CCn3ncnn3)n(C(c3ccccc3)c3ccccc3)c3ccc(Cl)cc23)cc1 | 450 nM |  | 4% |  | 380 nM | inhibition at 0.333 µM (MC9 [18]): 80%; inhibition at 0.33 µM at […] (MC9 [8]): 71%; IC50 (Blood [19]): 2000 nM
O=C(O)c1ccc(CCCc2c(CCNS(=O)(=O)Cc3ccc(Cl)c(Cl)c3)n(C(c3ccccc3)c3ccccc3)c3ccc(Cl)cc23)cc1 [EFIPLADIB] | 70 nM |  |  |  | 40 nM | inhibition in vivo at 15 mg/kg (Rattus norvegicus [3]): 51%; concentration (Rattus norvegicus [20]): 5300 nM
CC(c1cc2ccccc2s1)N(O)C(N)=O (stereo unspecified) [ZILEUTON] |  |  |  |  |  | Activity (MC9 [21]): inactive; inhibition at 0.55 µM at […] (MC9 [22]): 50%; Activity (MC9 [23]): inactive
Cc1ccc(-c2cc(C(F)(F)F)nn2-c2ccc(S(N)(=O)=O)cc2)cc1 [CELECOXIB] |  |  |  |  |  | inhibition at 0.0005 µM (MC9 [24]): 79%; inhibition at 0.0005 µM (MC9 [25]): 79%; inhibition at 0.4 µM (MC9 [26]): 50%; inhibition at 0.3 µM (MC9 [27]): 50%
COc1ccc2cc([C@H](C)C(=O)O)ccc2c1 [NAPROXEN] |  |  |  |  |  | inhibition at […] (MC9 [28]): 50%; inhibition at 0.2 µM (MC9 [29]): 50%; inhibition in vivo at 10 mg/kg (Rattus norvegicus [30]): 50%
